# MOR-DOR ag: OPRM1-OPRD1 heterodimerization agonism. AID 504326. cells, luminescence. hit rate 0.3% among 340,000. activation, % at 9.3 µM. P35372+P41143; in the data active = activation above about 18%;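 note: 0% = vehicle-treated cells and 100% = reference agonist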
# MC4R ag barr: activates human MC4R beta-arrestin recruitment. U2OS MC4R beta-arrestin complementation, luminescence; percent of melanotan II response, DMSO zero. activation, % at 8.9 µM. hit rate 0.98% among 360,000;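 active = activation above a per-plate cutoff, the mean activation of sample wells on that plate plus 3 SD, cut at about 8% in these data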
# Target sequence (P32245 whole entry, looked up): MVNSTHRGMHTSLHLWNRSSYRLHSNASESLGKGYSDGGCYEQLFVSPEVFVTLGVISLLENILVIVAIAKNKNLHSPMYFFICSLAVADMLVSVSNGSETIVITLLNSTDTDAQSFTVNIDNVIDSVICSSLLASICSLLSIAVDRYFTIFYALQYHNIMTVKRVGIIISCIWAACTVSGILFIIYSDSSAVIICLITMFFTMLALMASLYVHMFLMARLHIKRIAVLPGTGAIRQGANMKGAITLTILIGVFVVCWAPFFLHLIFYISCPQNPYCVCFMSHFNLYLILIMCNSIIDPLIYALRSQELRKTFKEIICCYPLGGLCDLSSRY
# MOR-DOR inv ag: mu-delta opioid heterodimer inverse agonism; inhibition, % at 9.3 µM; cell-based MOR-DOR heterodimer luminescence; P35372+P41143; hit rate 0.21% among 340,000; in the data active = inhibition above about 22%, passing the limit was not always enough;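 note: 0% = cells with DMSO and 100% = wells without cells with DMSO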
# HTR5A inv ctr: HTR5A inverse agonism, opioid heterodimer counter-screen. P47898. inhibition, % at 9.3 µM. hit rate 0.083% among 340,000. HTR5A cell line, luminescence. AID 504634; in the data active = inhibition mostly above about 23%, no sharp cut-off; inactive = mostly below about 18%;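 note: 0% = cells with DMSO and 100% = no-cell wells with DMSO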
# MC4R antag cAMP: human MC4R antagonism in cAMP assay | P32245 | MC4R-expressing cells, MTII-stimulated cAMP, LANCE TR-FRET | inhibition, % at 6.5 µM | hit rate 0.48% among 360,000 | AID 540295;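 active = inhibition above its plate's cutoff, the mean of tested wells on that plate plus 3 SD, cut at about 29% in these data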;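 note: 0% = Melanotan II alone and 100% = Melanotan II plus saturating MCL0020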
#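 Test system: U2OS cells stably expressing human melanocortin 4 receptor (MC4R); also added: Melanotan II challenge; compound: 6.5 µM single dose; timing: 30-min compound preincubation, 1-h Melanotan II challenge, 1-h detection, room temperature; signal: Eu-cAMP/anti-cAMP TR-FRET, emission 671 nm; repeats: one well per compound, no replicates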
# HTR5A ag: activates human HTR5A in OPRM1-OPRD1 agonist counter-screen; P47898; HTR5A agonist assay, luminescence, cell-based; activation, % at 9.3 µM; hit rate 0.61% among 340,000; in the data active = activation mostly above about 9.5%, no sharp cut-off; inactive = mostly below about 7.6%;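 note: 0% = cells with vehicle only and 100% = reference agonist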
# MC4R barr conf: human MC4R beta-arrestin agonism confirmation; U2OS MC4R beta-arrestin recruitment, luminescence; scaled DMSO 0%, Melanotan II 100%; activation, % at 8.9 µM; AID 602192; hit rate 31% among 2,400; shares compounds with MC4R ag barr;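 active = mean activation across replicates above the hit cutoff set in the earlier primary screen, cut at about 8% in these data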
# MOR-DOR barr ag: counter-screen for MC4R agonists: agonists of mu-delta opioid heterodimer. shares compounds with MC4R ag barr. U2OS PathHunter beta-arrestin, beta-gal luminescence; percent of deltorphin B response, DMSO zero. activation, % at 9.2 µM. hit rate 5.8% among 2,400. AID 602194;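 active = mean activation across replicates exceeds the hit threshold derived in the earlier primary screen, cut at about 18% in these data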;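 note: 100% = deltorphin B at 0.9 µM final and 0% = DMSO alone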
# The depositor's hits bear a star; / = no result given. Rows were chosen to be rich in hits. Some 2.4% of all compounds tested hit in one or more screens of this group.
SMILES,MOR-DOR ag,MC4R ag barr,MOR-DOR inv ag,HTR5A inv ctr,MC4R antag cAMP,HTR5A ag,MC4R barr conf,MOR-DOR barr ag
COc1ccc(-c2sc3ccccc3c2-c2ccc(O)cc2)cc1,1,0,-6,-6,7,-3,/,/
O=C(NCCOc1ccccc1)C1CCC(=O)N(CCc2ccc(Cl)cc2)C1 (stereo unspecified),-1,0,6,-2,10,1,/,/
CSc1ccc(/C=C(/Sc2nnc(-c3ccccc3)o2)C(=O)O)cc1,/,22*,/,/,15,/,1,4
Cc1ccc(OCc2nnc(SCC(=O)Nc3sc(C)c(C)c3C#N)n2C)cc1,8,18*,-45,-39,-1,15,2,5
COc1ccc(NC(=O)CN(C)C(=O)/C=C/c2ccc(S(=O)(=O)N3CCCCCC3)cc2)cc1,-1,30*,8,-6,0,2,11*,2
Cc1ccc(S(=O)(=O)N2CCC(=O)N(CCOCc3ccc(Cl)cc3)CC2)cc1,-2,-1,14,-16,4,6,/,/
COC(=O)c1cccc(NC(=O)c2ccco2)c1,0,-1,2,-17,4,6,/,/
Cc1ccc2cc(C)c(SCC(=O)NCC3CCCO3)nc2c1 (stereo unspecified),0,2,2,1,11,0,/,/
CC1(C)CC2(C)CC(=O)C1C(C(=O)O)C2C(=O)O (stereo unspecified),/,-3,/,/,-4,/,/,/
O=C(CSc1ccccn1)N1CCN(c2ccccc2)CC1,0,2,0,-4,0,0,/,/
O=C(Nc1ccn(Cc2c(F)c(F)cc(F)c2F)n1)c1ccc(COc2cc(Cl)ccc2Cl)o1,1,11*,-6,12,8,3,3,3
CN(C)c1nc(NNC(=O)c2ccccc2)nc(N(C)C)n1,-2,1,8,5,0,-1,/,/
O=C(NCCCN1CCCC1=O)c1ccc(Cl)c(Cl)c1,-1,-2,6,3,12,-1,/,/
Cc1cc(CSc2ccccc2)ccc1NC(=O)c1ccc(Br)cc1,0,9.9*,2,-20,-4,-2,12*,7
COc1ccc(C(C)=O)cc1CSc1nc2ccccc2c(=O)n1-c1ccccc1,1,16*,-3,-6,-24,2,3,2
Cc1cccc(C(=O)N[C@@H](C)C(=O)N2CCN(c3ncccn3)CC2)c1,-3,-1,11,-15,-2,6,/,/
O=C(NC(=S)Nc1ccc2oc(=O)ccc2c1)c1cccc(Cl)c1,6,20*,-34,3,-4,-1,4,5
Cn1nc(-c2ccc(C(=O)Nc3ccc(F)cc3)cc2)c2ccccc2c1=O,/,1,/,/,3,/,/,/
Nc1[nH]ncc1-c1ccccc1,-1,0,6,8,19,-3,/,/
O=C(Nc1cccc2ccccc12)c1csc([C@@H]2C[C@H](O)[C@@H](CO)O2)n1,/,2,/,/,6,/,/,/
CC1CCN(CC(=O)Nc2ccccc2-c2ccccc2)CC1,4,0,-23,0,0,0,/,/
CCC(Oc1ccccc1)C(=O)Nc1ccccc1OC (stereo unspecified),2,-1,-12,-10,11,2,/,/
O=C(CNC(=O)c1ccco1)NCc1ccc2c(c1)OCO2,-2,-3,10,-7,12,3,/,/
Cc1ccc(-c2ccc(/C=N\NC(=O)C3C(=O)NCC3c3ccccc3)o2)cc1Cl (stereo unspecified),3,13*,-16,-50,2,5,5,2
O=C(Cc1cccs1)Nc1ccc(-c2nnc(-c3ccco3)o2)cc1,-4,11*,18,7,7,-3,4,6
SMILES,MOR-DOR ag,MC4R ag barr,MOR-DOR inv ag,HTR5A inv ctr,MC4R antag cAMP,HTR5A ag,MC4R barr conf,MOR-DOR barr ag
Cc1ccc(O)c(C(=O)/C=C/c2ccc3c(c2)OCCCO3)c1,3,23*,-14,-27,-3,7,24*,5
COc1ccc(S(=O)(=O)N(C)CC(=O)Nc2ccc(C(F)(F)F)cc2)cc1Cl,6,17*,-30,16,4,-5,5,8
COc1cc(C(=O)OCC(=O)NCc2ccc(F)cc2)cc(NC(=O)c2cccs2)c1OC,-3,9.7*,15,-9,-2,4,2,4
COc1ccc(C(=O)N2CCN(c3cccc(C)c3C)CC2)cc1S(=O)(=O)NC1CC1,-1,-1,7,1,0,2,/,/
COc1ccc(-n2cccc2/C=C2/NC(=O)N(c3cccc(Cl)c3)C2=O)cc1,-1,14*,5,11,2,5,2,2
CCN1CCCC1CNC(=O)c1cn(C)c2ccc(S(=O)(=O)N3CCCCCC3)cc2c1=O (stereo unspecified),-1,-1,6,21,2,1,/,/
Cc1ccc(C(=O)Nc2ncc(Cc3ccc(SC(F)F)cc3)s2)cc1,3,18*,-16,-26,-17,6,9.0*,4
C#CCn1c(=NC(=O)c2ccco2)sc2cccc(Cl)c21,12,33*,-61,7,-8,-1,5,11
O=C(Nc1cccc(S(=O)(=O)N2CCCC2)c1)c1ccccc1OC(F)F,-4,0,21,2,2,-1,/,/
O=[N+]([O-])c1cccc(-c2csc(N/N=C/c3cccc(O)c3)n2)c1,8,11*,-47,-11,-1,4,9.8*,9
COc1ccc(NC(=S)N/N=C/c2cccn2Cc2ccc(F)cc2Cl)cc1,3,1,-15,3,15,-1,/,/
CCOC(=O)c1c(C)[nH]c(C(=O)COC(=O)C(C)N2C(=O)C3CCCCC3C2=O)c1C (stereo unspecified),-1,0,5,-40,16,1,/,/
CC(C)CN(CC(C)C)CC(O)COc1ccc([N+](=O)[O-])cc1 (stereo unspecified),5,10*,-27,3,10,1,-1,7
Cc1ccc(NC(=O)c2ccc(NCC3CCCO3)c([N+](=O)[O-])c2)cc1Cl (stereo unspecified),-2,34*,10,-3,-2,1,13*,21*
Cc1nn(Cc2ccccc2)c(C)c1C(=O)NCCN1C(=O)S/C(=C\c2ccccc2)C1=O,-2,11*,11,1,1,0,1,1
CCN(CC)S(=O)(=O)c1ccc(NC(=O)COC(=O)c2ccc(NC(=O)CC#N)cc2)cc1,-5,0,21,3,1,-1,/,/
O=C(O)C1(c2ccccc2)CCN(S(=O)(=O)c2ccc(Cl)cc2)CC1,-3,-1,15,2,5,-1,/,/
CC1CCN(S(=O)(=O)c2ccc(NC(=O)Cn3nnc(-c4ccccc4F)n3)cc2)CC1,4,12*,-22,-3,-6,1,15*,7
